Experiments:
[1] = Ratio of inhibition of cyclin dependant kinase 2-cyclin E to that of cyclin-dependent kinase 5
Method in brief: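 Selectivity is the cdk2/cyclin E IC50 divided by the cdk5/p25 IC50 (k2/k5). Both IC50s came from six-point triplicate dose–response curves in scintillation proximity assays run at the same final ATP concentration.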

[2] = biological target: T1, Cyclin-dependent kinase 2/cyclin E1 (Homo sapiens, UniProt P24941); test: Concentration required for inhibition of cyclin dependant kinase 2-cyclin E was measured by scintillation proximity assay; type: protein-complex assay
Method in brief: (§1)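 Kinase activity was read by scintillation proximity assay against cdk5/p25 and cdk2/cyclin E, with the same final ATP concentration in both assays. ATP Km was measured separately for each enzyme. Each IC50 came from a six-point dose–response curve run in triplicate.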

[3] = biological target: Cyclin-dependent kinase 5 (Homo sapiens, UniProt Q00535); test: Concentration required for inhibition of cyclin-dependent kinase 5 was measured by scintillation proximity assay; method in brief: as §1
Cyclin-dependent kinase 5, sequence (Q00535 whole entry): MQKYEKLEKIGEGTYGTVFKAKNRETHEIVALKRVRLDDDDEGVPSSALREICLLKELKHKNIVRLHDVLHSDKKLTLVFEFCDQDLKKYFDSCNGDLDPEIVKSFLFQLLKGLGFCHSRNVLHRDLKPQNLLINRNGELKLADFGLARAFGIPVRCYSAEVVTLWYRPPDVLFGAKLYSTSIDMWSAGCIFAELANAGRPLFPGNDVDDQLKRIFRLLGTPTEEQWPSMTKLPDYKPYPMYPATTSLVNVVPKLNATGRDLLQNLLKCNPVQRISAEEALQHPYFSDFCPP

[4] = biological target: T1, Cyclin-dependent kinase 2/cyclin E1; test: Concentration required for 50% inhibition of cyclin dependant kinase 2-cyclin E was measured by scintillation proximity assay; type: protein-complex assay; method in brief: as §1

| Ratio [1] | IC50 [2] | IC50 [3] | IC50 [4] | Structure (SMILES) |
| --- | --- | --- | --- | --- |
| 3.8 | 167 nM | 44 nM |  | O=C(Nc1ccc2ncccc2c1)Nc1ncc(C2CCC2)s1 |
| 1.5 |  | 64 nM | 98 nM | CC(C)c1cnc(NC(=O)Cc2ccccc2)s1 |
| 1.3 | 2000 nM | 1570 nM |  | O=C(Cc1ccccc1)Nc1ncc(-c2ccccc2)s1 |
| 2.6 | 26 nM | 10 nM |  | O=C(Cc1ccc2ncccc2c1)Nc1ncc(C2CCC2)s1 |
| 1 | 6510 nM | 6530 nM |  | O=C(Cc1ccccc1)Nc1ncc(C2=CCCC2)s1 |
| 1.6 | 290 nM | 183 nM |  | O=C(Nc1ccccc1)Nc1ncc(C2CCC2)s1 |
| 3 | 74 nM | 25 nM |  | O=C(Cc1ccccc1)Nc1ncc(C2CCC2)s1 |
| 2.5 | 40 nM | 16 nM |  | O=C(Cc1c[nH]c2ccccc12)Nc1ncc(C2CCC2)s1 |
| 2.6 |  | 102 nM | 265 nM | CC(C)c1cnc(NC(=O)Nc2ccccc2)s1 |
| 5.4 | 70 nM | 13 nM |  | O=C(Cc1cccc2cnccc12)Nc1ncc(C2CCC2)s1 |
| 0.5 | 480 nM | 900 nM |  | O=C(Cc1ccccc1)Nc1ncc(Br)s1 |
|  | 106 nM | 41 nM |  | O=C(Nc1ncc(C2CCC2)s1)Nc1cccc2nn[nH]c12 |
| 2.1 |  | 4580 nM | 9770 nM | CC(C)c1cnc(NC(=O)C(=O)c2ccccc2)s1 |
| 2.6 | 997 nM | 390 nM |  | O=C(Cc1ccccc1)Nc1ncc(C2CCCCC2)s1 |
| 1 | 318 nM | 321 nM |  | CC(C)C(=O)Nc1ncc(C(C)C)s1 |
| 3.4 | 650 nM | 190 nM |  | O=C(Nc1ncc(C2CCC2)s1)Nc1cccc2c[nH]nc12 |

| Ratio [1] | IC50 [2] | IC50 [3] | IC50 [4] | Structure (SMILES) |
| --- | --- | --- | --- | --- |
| 2.6 |  |  |  | O=C(Nc1ncc(C2CCC2)s1)Nc1cccc2[nH]nnc12 |
| 1.2 | 105 nM | 91 nM |  | CSc1cnc(NC(=O)Cc2ccccc2)s1 |
| 2.4 | 155 nM | 64 nM |  | O=C(Cc1ccccc1)Nc1ncc(C2CCCC2)s1 |
| 4 | 176 nM | 44 nM |  | O=C(Nc1ccc2cnccc2c1)Nc1ncc(C2CCC2)s1 |
| 11 | 55 nM | 5 nM |  | O=C(Nc1ncc(C2CCC2)s1)Nc1cccc2ccncc12 |
| 0.7 |  | 621 nM | 412 nM | CCc1cnc(NC(=O)Cc2ccccc2)s1 |
| 2.1 | 100 nM | 48 nM |  | O=C(Cn1ccc2ccccc21)Nc1ncc(C2CCC2)s1 |
| 0.9 |  | 1150 nM | 1020 nM | CC(C)c1cnc(NC(=O)c2ccccc2)s1 |
| 2.2 | 26 nM | 13 nM |  | Cc1cc2ncn(CC(=O)Nc3ncc(C4CCC4)s3)c2cc1C |
| 1.2 | 4120 nM | 3270 nM |  | CCCCCc1cnc(NC(=O)Cc2ccccc2)s1 |
| 1.2 | 4810 nM | 3990 nM |  | CN(C)c1cnc(NC(=O)Cc2ccccc2)s1 |
| 4.7 | 33 nM | 7 nM |  | O=C(Cc1ccc2[nH]cnc2c1)Nc1ncc(C2CCC2)s1 |
| 1.3 | 16 nM | 12 nM |  | Cc1nc2ccc(CC(=O)Nc3ncc(C4CCC4)s3)cc2s1 |
| 12 | 96 nM | 8 nM |  | O=C(Nc1ncc(C2CCC2)s1)Nc1cccc2cnccc12 |
| 0.6 | 4600 nM | 7670 nM |  | CC(=O)c1cnc(NC(=O)Cc2ccccc2)s1 |
| 3.3 | 43 nM | 13 nM |  | O=C(Nc1ncc(C2CCC2)s1)Nc1cccc2ncccc12 |

| Structure (SMILES) | Ratio [1] | IC50 [2] | IC50 [3] | IC50 [4] |
| --- | --- | --- | --- | --- |
| CC(C)c1cnc(NC(=O)Oc2ccccc2)s1 | 0.6 |  | 1600 nM | 980 nM |
